Screening results (PubChem)
MC4R barr agon = human MC4R agonism via beta-arrestin. U2OS MC4R beta-arrestin complementation, luminescence; percent of melanotan II response, DMSO zero. actives 0.98% (n = 360,000). AID 540308. activation, % at 8.9 µM. P32245;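 active means activation above a per-plate cutoff, the mean activation of sample wells on that plate plus 3 SD, cut at about 8% in these data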
Target sequence (P32245 whole entry, looked up): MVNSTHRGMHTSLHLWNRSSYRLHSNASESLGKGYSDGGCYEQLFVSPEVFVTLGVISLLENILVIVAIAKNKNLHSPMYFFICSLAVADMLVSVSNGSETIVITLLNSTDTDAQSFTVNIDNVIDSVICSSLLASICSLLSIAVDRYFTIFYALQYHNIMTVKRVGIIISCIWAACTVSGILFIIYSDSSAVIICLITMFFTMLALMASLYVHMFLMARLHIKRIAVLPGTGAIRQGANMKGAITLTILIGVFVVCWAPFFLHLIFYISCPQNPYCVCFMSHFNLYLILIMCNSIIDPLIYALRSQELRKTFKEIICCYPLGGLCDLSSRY
Calb FLC = affects C. albicans growth with fluconazole. C. albicans CaCi-2 + fluconazole, Alamar Blue growth, 48 h. growth inhibition, % (test concentration not listed). actives 0.57% (n = 300,000). AID 1979;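 active means growth inhibition above about 58% in most replicates, limit read from the data, passing the limit was not always enough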;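 further: all wells also contain fluconazole at 8 µg/ml as a sub-toxic cotreatment; 0% = median of DMSO wells and 100% = median of geldanamycin control wells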
H9c2 TAG inh = reduces triacylglycerol accumulation in H9c2 cells | Nile Red lipid (TAG) fluorescence; cells loaded with 200 µM oleic acid | inhibition, % at 12.5 µM | actives 0.66% (n = 230,000) | AID 651582;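 active means pattern-corrected inhibition of lipid staining of at least 50% with the nuclear-stain viability signal not falling by more than 50%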;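 further: 0% = DMSO wells and 100% = triacsin C control wells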
MC4R antagonist = blocks human MC4R cAMP signaling; P32245; MC4R-expressing cells, MTII-stimulated cAMP, LANCE TR-FRET; inhibition, % at 6.5 µM; actives 0.48% (n = 360,000);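 active means inhibition above its plate's cutoff, the mean of tested wells on that plate plus 3 SD, cut at about 29% in these data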;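 further: 0% = Melanotan II alone and 100% = Melanotan II plus saturating MCL0020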
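Material: human MC4R-expressing U2OS cells. Probe or stimulus: Melanotan II challenge. Dosing: 6.5 µM single dose. Times: 30-min compound, 1-h challenge, 1-h detection, room temperature. Technique: TR-FRET with Eu-cAMP and labeled anti-cAMP, 671 nm. Replication: singlicate.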
GalR3 antag = blocks the human galanin receptor 3; O60755; HEK293 GalR3-CNG cAMP membrane potential fluorescence; galR3 body fused to GalR1 C-terminus; inhibition, % at 3 µM; actives 0.44% (n = 360,000);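 active means inhibition above the screen-wide average plus 3 SD, cut at about 13% in these data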;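 further: forskolin and galanin both at EC90 stimulate the cells; cAMP rise reported by CNG channel membrane potential dye signal; 0% = forskolin plus galanin with DMSO and 100% = forskolin alone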
Target sequence (O60755 1-299 limits assumed): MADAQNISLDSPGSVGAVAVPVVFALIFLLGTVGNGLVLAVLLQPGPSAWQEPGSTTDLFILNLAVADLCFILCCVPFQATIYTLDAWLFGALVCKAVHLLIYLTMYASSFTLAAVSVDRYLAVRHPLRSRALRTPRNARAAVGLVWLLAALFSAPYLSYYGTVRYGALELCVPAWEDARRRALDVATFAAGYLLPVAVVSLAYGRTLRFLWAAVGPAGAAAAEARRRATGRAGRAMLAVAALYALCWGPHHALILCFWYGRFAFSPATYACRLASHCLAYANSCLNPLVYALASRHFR
Efflux pump inh = antifungal efflux pump inhibition, Nile Red retention; S. cerevisiae Candida pump triplex; inhibition, % at 10 µM; actives 0.44% (n = 330,000); AID 485275;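 active means plate passing quality check with inhibition over a set limit, or well fluorescence over plate mean plus 4 SD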;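 further: Nile Red retained in pooled yeast measured as flow cytometry median fluorescence; 0% = buffer negative control and 100% = Enniatin B positive control; higher means more Nile Red kept so more efflux inhibition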
* = called active by the depositor; nt = not tested or not shown. Rows were chosen to be rich in hits. Some 2.9% of all compounds tested hit in one or more screens of this group.

SMILES	MC4R barr agon	Calb FLC	H9c2 TAG inh	MC4R antagonist	GalR3 antag	Efflux pump inh
CCCCOc1ccc(Br)cc1CSC(=N)N	3.1	-22.7	8.1	-3.5	23.1*	nt
O=C(Nc1nnc(-c2ccc(F)cc2)o1)c1cccc([N+](=O)[O-])c1	-4.3	91.1*	5.0	5.0	-2.6	-0.1
COc1ccc(C(C(=O)NC2CCCCC2)N(C(=O)CCl)c2ccc(Cl)cc2)cc1 (configuration not stated)	13.2*	2.2	nt	20.4	nt	-0.2
Cc1cccc(NC(=O)c2ccccc2-c2ccccc2)c1	0.1	-3.4	-18.1	4.5	-6.5	0.5
COc1ccccc1C(=O)N1CCN(C(=O)[C@H](CCc2ccccc2)NC(=O)[C@H]2O[C@@H](n3cnc4c(N)ncnc43)[C@H](O)[C@@H]2O)CC1	nt	nt	nt	nt	-5.0	nt
COc1cc(OC)c2c(-c3ccccc3)cc(=O)oc2c1C(CCN1CCCC(C)C1)c1ccc(N(C)C)cc1 (configuration not stated)	1.8	-21.5	94.2*	-1.1	-4.6	-0.2
COc1ccc(CN2C(=O)CCC2(C)c2nnnn2-c2ccc3c(c2)OCCO3)cc1 (configuration not stated)	nt	nt	nt	nt	-7.4	nt
CCCCNC(=O)C1(C)CCCCN1C(=O)c1ccc2ccccc2n1 (configuration not stated)	-0.5	nt	12.4	2.1	4.8	nt
O=C(O)c1cnc(-c2ccccc2)nc1Sc1ccc(Cl)cc1	-0.2	98.7*	18.1	0.8	-2.7	0.0
O=C(N/N=C/c1c(O)ccc2ccccc12)c1cccc(C(F)(F)F)c1	-3.8	89.8*	nt	-1.9	0.8	0.1
COc1cccc(-c2cc(C(=O)Nc3ccccc3SC)no2)c1	6.6	2.9	nt	0.6	-4.0	1.4
COC(=O)[C@H](CO)N1C(=O)[C@@H]2[C@H](C1=O)C1C=C[C@H]2C1	0.7	nt	16.6	-0.4	-4.7	nt
CCCNc1c(NS(=O)(=O)c2ccc(C)c(C)c2)c(=O)oc2ccccc12	-1.0	-14.5	nt	1.3	1.9	0.0
Cc1cc(NC(=O)c2ccc(Br)c([N+](=O)[O-])c2)no1	9.3*	2.6	-6.1	19.0	-1.1	0.0
FC(F)(F)c1cc(Cl)c2nc(-c3ccco3)c(Cc3ccccc3C(F)(F)F)n2c1	nt	nt	nt	nt	20.6*	nt
Cc1c(Cc2ccccc2)c(=O)oc2c(O)c(O)ccc12	0.5	108.4*	nt	3.3	-3.1	nt
O=C(N/N=C/c1ccc2c(c1)OCO2)c1sc2cccc(Cl)c2c1Cl	8.3*	-2.1	2.8	3.1	2.2	0.0
CCOC(=O)Oc1c(OC)cc(C(=O)O[C@@H]2C[C@@H]3CN4CCc5c([nH]c6cc(OC)ccc56)[C@H]4C[C@@H]3[C@H](C(=O)OC)[C@H]2OC)cc1OC	1.3	nt	60.2*	-1.0	0.2	0.2
CC(C)(C)c1ccc(OCCCC(=O)NNC(=O)c2ccccc2O)cc1	-3.8	80.6*	1.2	2.6	-6.0	-0.1
COc1cc(C(=O)Nc2sc3c(c2C#N)CCN(C(C)=O)C3)cc(OC)c1OC	-0.2	-0.3	8.7	6.2	3.0	-0.1
COc1ccc(C(=O)NCCN2CCOCC2)c(OC)c1OC	-0.1	70.2*	-3.3	5.3	-5.1	-0.1
CC(=O)Nc1ccc(CN(C)c2c(C)nc3ccc(C(=O)NCCCN4CCCC4=O)cn23)cc1	0.1	nt	6.1	6.4	-0.7	nt
CC(=O)c1ccccc1NC(=O)CSc1nc2ccccc2c(=O)n1CCCN1CCOCC1	-1.3	nt	-6.5	0.1	2.3	0.0
CCOC(=O)c1c(NC(=O)CN(C)C)sc(C(=O)N(CC)CC)c1C	-0.2	6.9	10.1	4.3	-7.4	0.0
O=C(CN1CCN(S(=O)(=O)c2ccc(Br)cc2)CC1)N/N=C/c1ccc(Br)s1	9.0*	-13.5	-5.9	-4.8	-2.7	-0.1
SMILES	MC4R barr agon	Calb FLC	H9c2 TAG inh	MC4R antagonist	GalR3 antag	Efflux pump inh
N#C/C(=C\c1ccc(Cl)cc1)c1nc2ccccc2o1	8.9*	-7.9	nt	3.5	5.0	0.1
CC(=O)CSc1nc2nccnc2[nH]1	-0.9	nt	-20.7	9.8	-4.4	nt
COc1ccccc1-n1c(Cc2cccc3ccccc23)nnc1SCC(=O)O	nt	nt	nt	nt	-4.4	nt
CCc1c(C2(O)CCCCC2)[nH]c2ccc(C(=O)OC)cc12	2.2	5.0	-31.9	8.8	0.2	0.0
CCOC1=C2[C@@H](CN(S(=O)(=O)c3ccc(C)cc3)[C@H]2c2ccccc2Cl)[C@H]2C(=O)N(C)C(=O)[C@H]2C1	nt	nt	nt	nt	-8.0	nt
O=c1[nH]c2ccc(Cl)cc2c(-c2ccccc2)c1[N+](=O)[O-]	9.3*	0.2	nt	3.8	-11.6	-0.1
CC(C)(C)NC(=O)C1c2ccccc2OCC(=O)N1CC(F)(F)F (configuration not stated)	nt	nt	nt	nt	-0.8	nt
Cc1ccc(C2=NNC3(CCOC(C)(C)C3)S2)cc1 (configuration not stated)	2.1	95.5*	18.0	26.4	-1.9	-0.1
Cc1ccc(S(=O)(=O)N2C[C@H]3C(=O)C[C@@H](c4ccccc4F)N(S(=O)(=O)c4ccc(C)cc4)[C@H]3C[C@H]2c2ccccc2F)cc1	nt	nt	nt	nt	3.9	nt
CCOC(=O)c1cc(NC(=O)c2cc(C)on2)cc(C(=O)OCC)c1	30.6*	6.5	nt	-0.7	-3.9	-0.1
CCCCNC(=O)COC(=O)c1c2c(nc3ccccc13)CCC2	-2.3	-1.0	nt	9.4	-9.0	0.0
c1ccc2sc(NN=C3CCCCCC3)nc2c1	-3.0	106.3*	16.7	1.8	-8.8	0.8
COc1ccc(NC(=O)CNC(=O)c2nn(-c3ccc(OC)cc3OC)c(=O)c3ccccc23)c(OC)c1	-0.8	93.0*	nt	9.9	-4.0	0.8
CCOc1ccc(Nc2ccc(C(=O)O)cc2[N+](=O)[O-])cc1	-2.4	-7.3	nt	0.4	-5.3	0.0
CCCN(C)C[C@@H]1OCc2cnnn2CCCC(=O)N([C@H](C)CO)C[C@H]1C	0.5	nt	-11.2	14.2	-5.9	nt
OCC1(Cc2ccc(F)cc2F)CCCN(CCCc2ccccc2)C1 (configuration not stated)	9.5*	-2.2	6.4	19.0	-3.8	-0.2
CCOC1=C2[C@@H](CN(S(=O)(=O)c3ccc(C)cc3)[C@H]2c2ccccc2F)[C@H]2C(=O)N(c3ccccc3)C(=O)[C@H]2C1	nt	nt	nt	nt	-5.2	nt
CC(=O)N1CCOCCOCCN(C(C)=O)CCOCCOCC1	-1.0	102.0*	2.2	9.4	-0.1	0.0
CN(C)c1cc(N/N=C/c2ccc(Cl)cc2)nc(N(C)C)n1	-0.3	97.7*	nt	14.8	-7.1	nt
CC1(C(=O)Nc2cccc3cccnc23)CCN1C(=O)Cc1ccc(Cl)cc1Cl (configuration not stated)	1.0	nt	4.1	19.4	1.6	nt
